In ChEMBL document CHEMBL4266004, “Series of Alkynyl-Substituted Thienopyrimidines as Inhibitors of Protozoan Parasite Proliferation” (ACS Med Chem Lett, 2018):
Active and inactive are the calls of the source. The calls are words filed in the database; no cut-off is given here.

Tests used:
[1] = tested on: Trypanosoma brucei; experiment: Antitrypanosomal activity against Trypanosoma brucei Lister 427 assessed as reduction in fraction of trypanosomes containing one nucleus at 9.5 uM after 3 hrs by mCLING/DAPI staining based fluorescence microsocpic method; type: functional, organism-based
Procedure, shortened: (§1)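 Mid-log bloodstream T. brucei (5 × 10^5 cells/mL) exposed to compound or DMSO for 3 h, fixed, stained with mCLING plus DAPI for kinetoplast and nuclear DNA; kinetoplasts and nuclei per cell counted by fluorescence microscopy (n >120 cells); mean percentages over three biological replicates; distribution compared by Pearson χ2.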

[2] = tested on: Trypanosoma brucei brucei; experiment: Antitrypanosomal activity against Trypanosoma brucei brucei 427 after 48 hrs by presto blue dye based fluorescence assay; type: functional, organism-based; settings: Trypanosoma brucei, 427, 48 h
[3] = tested on: Trypanosoma brucei; experiment: Inhibition of transferrin-647 uptake in Trypanosoma brucei Lister 427 at 9.5 uM after 3 hrs by propidium iodide staining based flow cytometry; type: functional, organism-based
[4] = tested on: Mus musculus; experiment: Time at which plasma concentration stays above in vitro antitrypanosomal EC50 in Swiss Webster mouse at 130 mg/kg, po by LC-MS/MS analysis; type: ADME, organism-based; settings: in vivo
[5] = tested on: Trypanosoma brucei; experiment: Antitrypanosomal activity against Trypanosoma brucei Lister 427 infected in Swiss Webster mouse assessed as reduction in parasitemia at 130 mg/kg, po via gavage once daily for 10 days starting from 24 hrs post infection by hemocytometric method; type: functional, organism-based
Procedure, shortened: (§2)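 Mice, four per group, infected with 10^5 T. brucei Lister427 (day 0); from 24 h, 130 mg/kg by oral gavage once daily for 10 days in 10% NMP/90% PEG; controls received vehicle; parasitemia followed over time after infection; mean parasitemia compared by Student's t test.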

[6] = tested on: Mus musculus; experiment: Toxicity in Swiss Webster mouse infected with Trypanosoma brucei Lister 427 at 130 mg/kg, po via gavage once daily for 10 days starting from 24 hrs post infection; type: organism-based; settings: in vivo
Procedure, shortened: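 Infected mice (four per group; 10^5 T. brucei Lister427) dosed orally 130 mg/kg once daily for 10 days from 24 h post-infection, vehicle 10% NMP/90% PEG; observed for signs of toxicity.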

[7] = tested on: Trypanosoma brucei; experiment: Antitrypanosomal activity against Trypanosoma brucei Lister 427 assessed as increase in fraction of trypanosomes containing one 2K2N at 9.5 uM after 3 hrs by mCLING/DAPI staining based fluorescence microsocpic method; type: functional, organism-based; procedure, shortened: as §1
[8] = tested on: Trypanosoma brucei; experiment: Antitrypanosomal activity against Trypanosoma brucei Lister 427 assessed as reduction in fraction of trypanosomes containing one kinetoplast at 9.5 uM after 3 hrs by mCLING/DAPI staining based fluorescence microsocpic method; type: functional, organism-based; procedure, shortened: as §1
[9] = tested on: Trypanosoma brucei; experiment: Antitrypanosomal activity against Trypanosoma brucei Lister 427 infected in Swiss Webster mouse assessed as reduction in parasitemia at 130 mg/kg, po via gavage once daily for 10 days starting from 24 hrs post infection measured on day 13 by hemocytometric method; type: functional, organism-based; procedure, shortened: as §2
[10] = tested on: Trypanosoma brucei; experiment: Antitrypanosomal activity against Trypanosoma brucei Lister 427 assessed as increase in fraction of trypanosomes containing one 2K1N at 9.5 uM after 3 hrs by mCLING/DAPI staining based fluorescence microsocpic method; type: functional, organism-based; procedure, shortened: as §1
[11] = tested on: Trypanosoma brucei; experiment: Antitrypanosomal activity against Trypanosoma brucei Lister 427 infected in Swiss Webster mouse assessed as mouse survival at 130 mg/kg, po via gavage once daily for 10 days starting from 24 hrs post infection (reference value: 5 day); type: functional
Procedure, shortened: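 Mice, four per group, infected with 10^5 T. brucei Lister427 on day 0. From 24 h, oral gavage at 130 mg/kg once daily for 10 days in 10% NMP/90% PEG; controls received vehicle only. Parasitemia followed through and after dosing. Survival compared by chi-square analysis of Kaplan–Meier data.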

[12] = Selectivity index, ratio of TC50 for human HepG2 cells to EC50 for Trypanosoma brucei brucei 427; type: toxicity; settings: read-out: Selectivity Index
[13] = Cytotoxicity against mouse NIH/3T3 cells; type: cell-based, NIH3T3; settings: read-out: TC50 (the source's name)
[14] = tested on: Trypanosoma cruzi; experiment: Antitrypanosomal activity against Trypanosoma cruzi Tulahuen intracellular amastigote harboring beta-galactosidase infected in mouse NIH/3T3 cells after 96 hrs by CPRG reagent based assay; type: functional, organism-based; settings: NIH3T3, 96 h
[15] = Selectivity index, ratio of TC50 for mouse NIH/3T3 cells to EC50 for Trypanosoma cruzi Tulahuen intracellular amastigote harboring beta-galactosidase; type: toxicity, cell-based; settings: read-out: Selectivity Index
Procedure, shortened: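 NIH 3T3 cells, the host line for intracellular T. cruzi amastigote culture, tested for toxicity. Selectivity = NIH3T3 TC50 / T. cruzi EC50.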

[16] = tested on: Leishmania major; experiment: Antileishmanial activity against Leishmania major intracellular amastigotes harboring luciferase infected in mouse RAW264.7 cells after 96 hrs by luminescence assay; type: functional, organism-based; settings: RAW264.7, 96 h
Procedure, shortened: (§3)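 L. major amastigotes screened in duplicate or quadruplicate. Selectivity derived as HepG2 TC50 / L. major EC50.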

[17] = tested on: Trypanosoma brucei brucei; experiment: Antitrypanosomal activity against Trypanosoma brucei brucei 427 at 5 uM after 48 hrs by presto blue dye based fluorescence assay relative to control; type: functional
Procedure, shortened: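 Single-concentration screen of bloodstream T. brucei cultures at 5 μM, 5 × 10^4 cells/mL; percent proliferation inhibition recorded.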

[18] = Selectivity index, ratio of TC50 for human HepG2 cells to EC50 for Plasmodium falciparum D6 trophozoites; type: toxicity; settings: read-out: Selectivity Index
Procedure, shortened: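 P. falciparum D6 screened in duplicate or quadruplicate. Selectivity = HepG2 TC50 / P. falciparum EC50.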

[19] = Selectivity ratio of EC50 for antimalarial activity against Plasmodium falciparum W2 trophozoites to EC50 for atimalarial activity against Plasmodium falciparum D6 trophozoites; type: functional
[20] = tested on: Plasmodium falciparum; experiment: Antimalarial activity against Plasmodium falciparum D6 trophozoites after 72 hrs by SYBR Green I dye-based fluorescence assay; type: functional, organism-based; settings: D6, 72 h
Procedure, shortened: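 P. falciparum D6 strain; compounds run in duplicate or quadruplicate; EC50 determined from dose-response.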

[21] = Selectivity ratio of EC50 for antimalarial activity against Plasmodium falciparum C235 trophozoites to EC50 for atimalarial activity against Plasmodium falciparum D6 trophozoites; type: functional
[22] = Cytotoxicity against human HepG2 cells; type: cell-based; settings: read-out: TC50 (the source's name)
[23] = Selectivity index, ratio of TC50 for human HepG2 cells to EC50 for Leishmania major intracellular amastigotes harboring luciferase infected in mouse RAW264.7 cells; type: toxicity, cell-based; settings: read-out: Selectivity Index; procedure, shortened: as §3
[24] = tested on: Trypanosoma brucei; experiment: Antiparasitic activity against Trypanosoma brucei; type: functional, organism-based

Q: For `Fc1cccc(COc2ccc(Nc3ncnc4cc(C#C[C@H]5CCCN5)sc34)cc2Cl)c1`, which Activity [1] is on record?
A: Active

Q: And the EC50 [2]?
A: 0.26 µM

Q: And the inhibition [3]?
A: inactive

Q: What about the Time [4] of the same compound?
A: <= 4 hr

Q: What about the Activity [5] of the same compound?
A: Active

Q: And the Activity [6]?
A: Non-Toxic

Q: What about the Activity [7] of the same compound?
A: Active

Q: What about the Activity [8] of the same compound?
A: Active

Q: And the Activity [9]?
A: inactive

Q: What about the Activity [10] of the same compound?
A: Active

Q: And the Survival [11]?
A: 7.5 days

Q: With `CN1CCN(CC#Cc2cc3ncnc(Nc4ccc(OCc5cccc(F)c5)c(Cl)c4)c3s2)CC1` as the compound, how does the EC50 [2] read?
A: 2.5 µM

Q: What about the selectivity ratio [12] of the same compound?
A: 4.3

Q: What about the CC50 [13] of the same compound?
A: 4.8 µM

Q: What about the EC50 [14] of the same compound?
A: 2.1 µM

Q: And the selectivity ratio [15]?
A: 2.3

Q: What about the EC50 [16] of the same compound?
A: > 15 µM

Q: What about the Activity [17] of the same compound?
A: >75%

Q: And the selectivity ratio [18]?
A: 17

Q: What about the Ratio EC50 [19] of the same compound?
A: < 3

Q: What about the EC50 [20] of the same compound?
A: 0.64 µM

Q: And the Ratio EC50 [21]?
A: < 3

Q: And the CC50 [22]?
A: 11 µM

Q: With `Fc1cccc(COc2ccc(Nc3ncnc4sc(C#CCN5CCNCC5)cc34)cc2Cl)c1` as the compound, how does the EC50 [2] read?
A: 1.9 µM

Q: What about the selectivity ratio [12] of the same compound?
A: 4.1

Q: And the CC50 [13]?
A: 3.9 µM

Q: What about the EC50 [14] of the same compound?
A: 0.61 µM

Q: And the selectivity ratio [15]?
A: 6.4

Q: What about the selectivity ratio [23] of the same compound?
A: 0.85

Q: What about the EC50 [16] of the same compound?
A: 9.1 µM

Q: What about the Activity [17] of the same compound?
A: >75%

Q: And the selectivity ratio [18]?
A: 20

Q: What about the Ratio EC50 [19] of the same compound?
A: < 3

Q: What about the EC50 [20] of the same compound?
A: 0.38 µM

Q: What about the Ratio EC50 [21] of the same compound?
A: < 3

Q: And the CC50 [22]?
A: 7.7 µM

Q: For `CS(=O)(=O)CCNCc1ccc(-c2ccc3ncnc(Nc4ccc(OCc5cccc(F)c5)c(Cl)c4)c3c2)o1` [LAPATINIB], which EC50 [24] is on record?
A: 1.4 to 1.5 µM

Q: Which CC50 [13] does the source give for `CCCN(CC#Cc1cc2c(Nc3ccc(OCc4cccc(F)c4)c(Cl)c3)ncnc2s1)CCC` here?
A: 2.2 µM

Q: What about the EC50 [14] of the same compound?
A: 1.7 µM

Q: What about the selectivity ratio [15] of the same compound?
A: 1.3

Q: And the selectivity ratio [23]?
A: 12

Q: And the EC50 [16]?
A: 1.4 µM

Q: And the Activity [17]?
A: 0%

Q: And the selectivity ratio [18]?
A: 21

Q: What about the Ratio EC50 [19] of the same compound?
A: < 3

Q: And the EC50 [20]?
A: 0.8 µM

Q: And the Ratio EC50 [21]?
A: < 3

Q: What about the CC50 [22] of the same compound?
A: 17 µM
